The values that follow come from ChEMBL document CHEMBL1649070, “Virtual screening identification of nonfolate compounds, including a CNS drug, as antiparasitic agents inhibiting pteridine reductase” (J Med Chem, 2011).

In general, solubility refers to how much of the substance goes into solution per volume. A low value points to a poorly soluble substance. One may read the logD as the decadic logarithm of the distribution of all forms, ionised or not, between an organic phase and buffer at a given pH. A lower logD goes with lower lipophilicity.

≈ marks a conversion by molar mass, not a printed value. Calls of active or inactive are those of the source. The rule behind the calls is not given here.

The target of data set [1] is Bifunctional dihydrofolate reductase-thymidylate synthase (Leishmania major) (UniProt P07382). In words: Inhibition of Leishmania major DHFR at 50 uM. The procedure, abridged:
(§1)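 NADPH oxidation followed at 340 nm. Compounds in DMSO, screened at a single concentration between 25 μM and 1 mM. Measurements run in triplicate.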

For data set [2], the target named is T1, Dihydrofolate reductase (Homo sapiens) (UniProt P00374).
T1 sequence (whole entry): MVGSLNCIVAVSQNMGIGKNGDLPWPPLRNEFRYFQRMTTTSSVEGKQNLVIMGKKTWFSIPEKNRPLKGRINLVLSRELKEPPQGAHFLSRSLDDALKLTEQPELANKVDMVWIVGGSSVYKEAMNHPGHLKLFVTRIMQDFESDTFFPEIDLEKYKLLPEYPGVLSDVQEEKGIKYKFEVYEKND
Kind of data set: Inhibition of human DHFR at 50 uM. The procedure, abridged: as §1

For data set [3], the system named is Leishmania mexicana. Kind of data set: Antileishmanial activity against Leishmania mexicana MHOM/BZ/84/BEL46 assessed as growth at 50 ug/ml by Alamar blue assay. It is filed as functional. The procedure, abridged: (§2)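 Promastigotes grown in SDM-79, pH 7.3, with 15% heat-inactivated FCS at 28 C in 5% CO2, then seeded at 1 × 10^6 parasites/mL. Each compound tested alone at 50 μg/mL in duplicate as a control for the combination experiments; DMSO below 1% final. After 72 h at 28 C, Alamar Blue added for 4 h; fluorescence read at ex 530 / em 590 nm. Growth expressed as percentage of untreated cultures.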
A general note: Resazurin is reduced to fluorescent resorufin, in cell work by metabolically active cells.

The test system of data set [4] is Leishmania major. In words: Antileishmanial activity against Leishmania major MHOM/SU/73/5-ASKH assessed as growth at 50 ug/ml by Alamar blue assay. It is filed as functional. The procedure, abridged:
as §2

Data set [5] deals with T2, Pteridine reductase 1 (Leishmania major) (UniProt Q01782).
T2 sequence (whole entry): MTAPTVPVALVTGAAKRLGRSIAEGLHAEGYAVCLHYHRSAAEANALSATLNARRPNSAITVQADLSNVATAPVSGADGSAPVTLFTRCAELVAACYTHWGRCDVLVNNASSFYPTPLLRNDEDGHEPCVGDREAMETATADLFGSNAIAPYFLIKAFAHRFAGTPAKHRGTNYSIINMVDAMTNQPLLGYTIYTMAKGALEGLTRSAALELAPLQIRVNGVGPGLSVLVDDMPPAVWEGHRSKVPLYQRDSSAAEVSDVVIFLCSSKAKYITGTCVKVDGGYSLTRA
Kind of data set: Inhibition of Leishmania major PTR1 at 5 uM. The procedure, abridged:
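Compounds dissolved in DMSO and screened at a single 5 μM concentration; DMSO kept below 1%. Measurements run in triplicate.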

In data set [6] the test system is Leishmania major. In words: Antileishmanial activity against Leishmania major MHOM/SU/73/5-ASKH assessed as growth at 50 ug/ml by Alamar blue assay in presence of pyrimethamine; 5-(4-chlorophenyl)-6-ethylpyrimidine-2,4-diamine DHFR inhibitor; values are per cent of control.
For data set [7], the system named is Leishmania mexicana. Kind of data set: Antileishmanial activity against Leishmania mexicana MHOM/BZ/84/BEL46 assessed as growth at 50 ug/ml by Alamar blue assay in presence of pyrimethamine; 5-(4-chlorophenyl)-6-ethylpyrimidine-2,4-diamine DHFR inhibitor; values are per cent of control.
Data set [8] addresses T1, Dihydrofolate reductase (Homo sapiens). Kind of data set: Inhibition of human DHFR at 100 uM. The procedure, abridged:
as §1

Data set [9] has as its target Bifunctional dihydrofolate reductase-thymidylate synthase (Leishmania major) (UniProt P07382). In words: Inhibition of Leishmania major DHFR at 1 mM. The procedure, abridged: as §1
Data set [10] is described as follows: Cytotoxicity against human MRC5 cells after 72 hrs by Alamar blue assay. It is filed as cell-based. Particulars: read-out: ED50.
The test system of data set [11] is Leishmania mexicana. In words: Antileishmanial activity against Leishmania mexicana MHOM/BZ/84/BEL46 assessed as growth by Alamar blue assay. Particulars: read-out: ED50 (the source's name). The class given is functional. The procedure, abridged:
(§3)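 Promastigotes cultured in SDM-79, pH 7.3, with 15% heat-inactivated FCS at 28 C under 5% CO2, then seeded at 1 × 10^6 parasites/mL. DMSO dilutions in medium tested from 100 μg/mL downward, DMSO <1% final. After 72 h at 28 C, Alamar Blue added for 4 h; fluorescence at ex 530 / em 590 nm. Untreated cultures set as 100%. ED50 by linear interpolation; three independent experiments, each in duplicate.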

Data set [12] is described as follows: Solubility of the compound at pH 7.4. It is filed as physicochemical. Particulars: buffer.
The nature of data set [13]: Lipophilicity, log D of the compound in octanol buffer at pH 7.4. The class given is physicochemical.
In data set [14] the target is T1, Dihydrofolate reductase (Homo sapiens). Kind of data set: Inhibition of human DHFR at 1 mM. The procedure, abridged:
as §1

The subject of data set [15] is Leishmania major. Kind of data set: Antileishmanial activity against Leishmania major MHOM/SU/73/5-ASKH assessed as growth by Alamar blue assay. The class given is functional. Particulars: read-out: ED50 (the source's name). The procedure, abridged:
as §3

Data set [16] concerns the target Bifunctional dihydrofolate reductase-thymidylate synthase (Leishmania major) (UniProt P07382). Kind of data set: Inhibition of Leishmania major DHFR at 25 uM. The procedure, abridged:
as §1

Data set [17] deals with T1, Dihydrofolate reductase (Homo sapiens). In words: Inhibition of human DHFR at 25 uM. The procedure, abridged:
as §1

The nature of data set [18]: Cytotoxicity against human MRC5 cells at 100 ug/ml after 72 hrs by Alamar blue assay. It is filed as cell-based. Particulars: at 100 µg/mL, read-out: INH.

Chain of Bifunctional dihydrofolate reductase-thymidylate synthase (Leishmania major) (P07382 whole entry, looked up): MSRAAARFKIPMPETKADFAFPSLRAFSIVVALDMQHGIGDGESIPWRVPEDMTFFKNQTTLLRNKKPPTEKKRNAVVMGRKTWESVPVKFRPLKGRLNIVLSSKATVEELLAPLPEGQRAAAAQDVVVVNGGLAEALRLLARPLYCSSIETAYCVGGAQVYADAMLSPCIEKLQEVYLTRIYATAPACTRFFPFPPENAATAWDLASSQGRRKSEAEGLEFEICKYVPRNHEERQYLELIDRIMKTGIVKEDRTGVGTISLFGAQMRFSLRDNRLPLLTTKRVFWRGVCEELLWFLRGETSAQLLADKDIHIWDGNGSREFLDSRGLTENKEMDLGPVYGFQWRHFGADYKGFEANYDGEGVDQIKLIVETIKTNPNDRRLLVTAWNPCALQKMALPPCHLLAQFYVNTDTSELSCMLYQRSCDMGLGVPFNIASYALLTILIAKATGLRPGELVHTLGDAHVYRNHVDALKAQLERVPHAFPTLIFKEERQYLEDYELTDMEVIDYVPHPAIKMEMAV

Take `Nc1nnc(-c2ccc3[nH]nnc3c2)s1`: the inhibition result in [1], in data set [2] and in data set [5] was “inactive” throughout. Moreover, the growth, % of control at 50 µg/mL in data set [3] was 112%; in data set [4] it was 83.5%; in data set [6], 40.9%; in data set [7], 18.2%.

On to `Cn1ncc2cc(N)ccc21`, for which the inhibition entry in [1] and in data set [8] was “inactive” throughout.

`Nc1nc2ccc(OC(F)(F)F)cc2s1` [RILUZOLE]: in [9], the inhibition entry was “inactive”. For the same compound, the growth, % of control at 50 µg/mL in data set [3] stood at 21.5%; in data set [4], 102%; in data set [6], 22.9%; in [7], 15.1%. The CC50 at 72 h in data set [10] was 27.9 µg/mL (≈ 119 µM). Besides, the EC50 in data set [11] stood at 30.8 µg/mL (≈ 132 µM).

As to `Nc1nnc(CCC(=O)c2cccs2)s1`, the growth, % of control at 50 µg/mL turned out to be 96.9% in [3], 85.1% in data set [4], 17.5% in [6] and 27.3% in [7]. The CC50 at 72 h in data set [10] was found to be 34.4 µg/mL (≈ 144 µM). Further, the solubility in data set [12] amounted to 1200 µM (≈ 287 µg/mL). This compound yielded a logD in data set [13] of 1.11. For the same compound, the inhibition entry in data set [5] was “inactive”.

For the compound `Nc1nnc(-c2cc(=O)c3ccccc3o2)s1`, the inhibition entry in data set [2] and in data set [5] was “inactive” each time. The growth, % of control at 50 µg/mL came to 132% in data set [3], 76% in data set [4], 14.6% in data set [6] and 35.1% in data set [7]. Further, the CC50 at 72 h in data set [10] was determined as 43 µg/mL (≈ 175 µM). In [12], the solubility came out at 730 µM (≈ 179 µg/mL). In [13], the logD was 1.4.

As to `Nc1nncs1`, the inhibition result in data set [14] was “inactive”.

For the compound `O=C(CCCl)Nc1nnc(CCCl)s1`, the inhibition entry in data set [1] and in data set [5] was “inactive” throughout. In addition, the growth, % of control at 50 µg/mL in data set [3] is 4.7%; in [4] it was 7.1%; in [6], 4.1%; in data set [7], 3.5%. Besides, the CC50 at 72 h in [10] is 4.18 µg/mL (≈ 16.4 µM). The EC50 in [11] was determined as 10.1 µg/mL (≈ 39.7 µM); in [15] it was 22.1 µg/mL (≈ 87 µM).

For the compound `Nc1nc2ccc([N+](=O)[O-])cc2s1`, the inhibition result in data set [16] and in data set [17] was “inactive” in each case.

As for `Nc1nnc(-c2cnccc2N)s1`, the inhibition result in data set [1], in data set [2] and in data set [5] was “inactive” each time. The growth, % of control at 50 µg/mL was 112% in data set [3], 106% in data set [4], 38% in data set [6] and 15.6% in data set [7]. Besides, in [18], the cytotoxicity at 72 h, 100 ug/ml stood at 10%. This compound had a solubility in [12] of 1700 µM (≈ 328 µg/mL). The compound further showed a logD in [13] of 1.44.
